These results are taken from ChEMBL document CHEMBL2346655, “Synthesis and in vitro biological evaluation of 2,6,9-trisubstituted purines targeting multiple cyclin-dependent kinases” (Eur J Med Chem, 2013).

Usually IC50 stands for the concentration that gives 50% inhibition.

Structures are written as SMILES. Calls of active or inactive are those of the source. The rule behind the calls is not given here.

The subject of test [1] is K562. The experiment in a line: Induction of apoptosis in human K562 cells assessed as change in PUMA level up to 5 uM after 24 hrs by immunoblotting analysis. It counts as functional, cell-based. Summed up:
(§1)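 Cells were treated for 24 h, harvested directly into Laemmli sample buffer, and run on SDS-PAGE. Proteins were blotted to nitrocellulose, blocked, probed overnight with primary antibodies, then with peroxidase-linked secondaries. Bands were detected by ECL with a CCD camera. PCNA and tubulin served as loading references.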
In general terms: Immunoblotting shows a protein as a band on a membrane.

For the next test, the system named is MCF7. The experiment in a line: Ratio of roscovitine IC50 to compound IC50 for human MCF7 cells. It counts as functional. In short, it runs like this: (§2)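 Cytotoxicity IC50s underlying the ratio: cells treated in triplicate with three-fold compound dilutions for 72 h, then Calcein AM added and live-cell fluorescence read at 485/538 nm (ex/em).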
Test [2] has as its system K562. The experiment in a line: Cell cycle arrest in human K562 cells assessed as accumulation at G1 phase at 0.2 uM after 24 hrs by propidium iodide staining-based flow cytometric analysis (reference value: 47.3%). It counts as functional. Summed up: (§3)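 Sub-confluent cells treated at several concentrations for 24 h, then pulsed with 10 μM BrdU for 30 min at 37 °C before harvest. Cells were PBS-washed, fixed in 70% ethanol, denatured in 2 M HCl and neutralized. Stained with fluorescein anti-BrdU and propidium iodide; DNA content read by flow cytometry with 488 nm excitation.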

In test [3] the test system is HCT-116. The experiment in a line: Induction of apoptosis in human HCT116 cells assessed as PARP cleavage up to 5 uM after 24 hrs by immunoblotting analysis. It counts as functional, cell-based. Summed up: as §1
Test [4] concerns K562. The experiment in a line: Cell cycle arrest in human K562 cells assessed as accumulation at G2/M phase at 1 uM after 24 hrs by propidium iodide staining-based flow cytometric analysis (reference value: 13.8%). It counts as functional. Summed up: as §3
On the technique in general: A flow cytometer gives signals particle by particle.

Test [5] relates to HCT-116. The experiment in a line: Cell cycle arrest in human HCT116 cells assessed as accumulation at subG1 phase at 0.2 uM after 24 hrs by propidium iodide staining-based flow cytometric analysis (reference value: 1.4%). It counts as functional. In short, it runs like this:
as §3

Another test relates to G-361. The experiment in a line: Cytotoxicity against human G361 cells assessed as reduction in number of viable cells after 72 hrs by fluorescence assay. It counts as functional, cell-based. Conditions: G-361, 72 h. Summed up:
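Three-fold compound dilutions tested in triplicate on cultured cells for 72 h. Viable cells detected by adding Calcein AM and reading fluorescence at 485/538 nm (ex/em).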

Test [6] relates to K562. The experiment in a line: Induction of apoptosis in human K562 cells assessed as decrease in MCL1 level after 24 hrs by immunoblotting analysis. It counts as functional, cell-based. In short, it runs like this: as §1
Test [7] deals with K562. The experiment in a line: Ratio of roscovitine IC50 to compound IC50 for human K562 cells. It counts as functional. In short, it runs like this: as §2
Test [8] concerns K562. The experiment in a line: Cell cycle arrest in human K562 cells assessed as accumulation at subG1 phase at 0.2 uM after 24 hrs by propidium iodide staining-based flow cytometric analysis (reference value: 2.4%). It counts as functional. In short, it runs like this:
as §3

Another test concerns CCRF-CEM. The experiment in a line: Ratio of roscovitine IC50 to compound IC50 for human CEM cells. It counts as functional. In short, it runs like this: as §2
The subject of test [9] is HCT-116. The experiment in a line: Cell cycle arrest in human HCT116 cells assessed as accumulation at G2/M phase at 0.2 uM after 24 hrs by propidium iodide staining-based flow cytometric analysis (reference value: 19.6%). It counts as functional. Summed up: as §3
Test [10] has as its target T1, Cyclin-dependent kinase 7/ cyclin H (Homo sapiens) (UniProt P51946+P50613). The experiment in a line: Inhibition of CDK7/CyclinH/MAT1-mediated phosphorylation of RNA polymerase 2 at Ser2 in human K562 cells up to 25 uM after 24 hrs by immunoblotting analysis. It counts as cell-based. Summed up:
(§4)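 Treated cells were lysed in Laemmli buffer and separated by SDS-PAGE, then transferred to nitrocellulose. Blots were probed overnight with phospho-RNA polymerase II (S2) and total RNA polymerase II (clone ARNA-3) antibodies, followed by peroxidase secondaries. Signal was developed by ECL on a CCD camera.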

The target in test [11] is T1, Cyclin-dependent kinase 7/ cyclin H (Homo sapiens). The experiment in a line: Inhibition of CDK7/CyclinH/MAT1-mediated phosphorylation of RNA polymerase 2 at Ser2 in human HCT116 cells up to 25 uM after 24 hrs by immunoblotting analysis. It counts as cell-based. The note with it: HCT-116. In short, it runs like this:
as §4

Test [12] relates to K562. The experiment in a line: Cell cycle arrest in human K562 cells assessed as accumulation at subG1 phase at 1 uM after 24 hrs by propidium iodide staining-based flow cytometric analysis (reference value: 2.4%). It counts as functional. Summed up: as §3

In the case of `CC[C@@H](Nc1nc(NCc2cc(Cl)ccc2O)c2ncn(C(C)C)c2n1)C(C)O` (mixture of isomers), the result in the test on K562 [1] was inactive. Also, the “Ratio IC50” value with MCF7, with K562 [7] and with CCRF-CEM was greater than 9 throughout. Further, the Activity is 34.7% with K562 [2]; 28.7% with K562 [4]; 1.5% in the test on HCT-116 [5]; “Dose-dependent effect” in the test on K562 [6]; 2.8% in the test on K562 [8]; 23.4% with HCT-116 [9]. Moreover, in the test on K562 [12], the Activity was 3.3%. Moreover, the outcome with HCT-116 [3] was Active. In addition, in the test on G-361, the 50% inhibitory concentration (IC50) came to 2300 nM. The inhibition result in [10] and in [11] was “Active” in each case.
